# What was measured:
# [1] = molecular target: T1, Holo-[acyl-carrier-protein] synthase (Bacillus subtilis (strain 168), UniProt P96618); experiment: In vitro inhibitory activity against Holo-[acyl-carrier-protein] synthase was determined using Bacillus subtilis GST-Acp-HTRFassay
# T1 sequence (P96618 whole entry): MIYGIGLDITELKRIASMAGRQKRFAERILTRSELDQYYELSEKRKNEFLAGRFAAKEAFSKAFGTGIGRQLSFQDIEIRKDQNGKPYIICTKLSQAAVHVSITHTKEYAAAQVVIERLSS
# Procedure, shortened: (§1)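 B. subtilis AcpS at 15 ng/mL was incubated with biotin-CoA and GST-ACP as acceptor. Buffer was 50 mM Tris·HCl pH 8.0 with 7.5 mM MgCl2, 3.75 mM DTT, 0.0375% Tween-20 and BSA. The reaction ran 3 h at room temperature. It was stopped with EDTA/KF containing europium cryptate anti-GST antibody plus streptavidin–allophycocyanin, and read by HTRF. Standard error per run is 10%.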
# [2] = Minimum inhibitory concentration required against […] faecalis ATCC strain was determined; format: functional; conditions: Enterococcus faecalis
# Procedure, shortened: (§2)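 MICs against aerobic bacteria were determined by broth microdilution as recommended by NCCLS. Each compound was tested once against each strain. Standard error per run is 1 dilution.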
# Streptococcus pneumoniae = experiment: Minimum inhibitory concentration required against Streptococcus pneumoniae; format: functional; procedure, shortened: as §2
# Enterococcus faecalis = experiment: Minimum inhibitory concentration required against Enterococcus faecalis VRE strain was determined; format: functional; procedure, shortened: as §2
# Bacillus subtilis = experiment: Minimum inhibitory concentration required against Bacillus subtilis was determined; format: functional; procedure, shortened: as §2
# [3] = molecular target: T1, Holo-[acyl-carrier-protein] synthase; experiment: In vitro inhibitory activity against acyl carrier protein synthase (AcpS) in Bacillus subtilis GST-Acp-HTRFassay; procedure, shortened: as §1
SMILES,IC50 [1] [nM],MIC [2] [µM],MIC (Streptococcus pneumoniae) [µM],MIC (Enterococcus faecalis) [µM],MIC (Bacillus subtilis) [µM],IC50 [3] [nM]
O=C(O)c1cc(Br)c(Cl)cc1/N=C/c1nc(-c2ccc(Cl)cc2)oc1O,> 20000,> 200,–,–,> 200,–
Cc1ccc(/N=C/c2nc(-c3cccc(OC(F)(F)F)c3)oc2O)c(C(=O)O)c1,–,200,25,100,25,4400
O=C(O)c1ccccc1/N=C/c1nc(-c2ccc(Cl)cc2)oc1O,15000,> 200,> 200,> 200,> 200,–
O=C(O)c1cc(Br)ccc1/N=C/c1nc(-c2cccc(OC(F)(F)F)c2)oc1O,15000,50,12.5,25,25,–
COc1ccc(-c2nc(/C=N/c3ccc(F)cc3C(=O)O)c(O)o2)cc1,> 20000,> 200,–,–,> 200,–
O=C(O)c1cc(Cl)ccc1/N=C/c1nc(-c2cccc(OC(F)(F)F)c2)oc1O,20000,100,25,50,50,–
O=C(O)c1ccccc1/N=C/c1nc(-c2ccccc2)oc1O,> 20000,–,–,–,–,–
O=C(O)c1cc(F)ccc1/N=C/c1nc(-c2ccc(Cl)cc2)oc1O,2100,100,200,100,> 200,–
O=C(O)c1cc(Br)ccc1/N=C/c1nc(-c2ccc(Cl)cc2)oc1O,3400,100,100,200,> 200,–
O=C(O)c1cc(Br)c(Cl)cc1/N=C/c1nc(-c2ccc(C(F)(F)F)cc2)oc1O,2000,100,100,50,> 200,–

# Second part, the molecule after the results:
IC50 [1] [nM],MIC [2] [µM],MIC (Streptococcus pneumoniae) [µM],MIC (Enterococcus faecalis) [µM],MIC (Bacillus subtilis) [µM],IC50 [3] [nM],SMILES
1500,25,12.5,25,50,–,O=C(O)c1cc(Br)ccc1/N=C/c1nc(-c2ccc(C(F)(F)F)c(F)c2)oc1O
1100,50,12.5,50,50,–,O=C(O)c1cc(Cl)ccc1/N=C/c1nc(-c2ccc(C(F)(F)F)c(F)c2)oc1O
1900,100,100,200,200,–,O=C(O)c1cc(F)ccc1/N=C/c1nc(-c2ccc(C(F)(F)F)cc2)oc1O
130,> 200,200,> 200,> 200,–,CC(=O)Nc1ccc(/N=C/c2nc(-c3ccc(C(F)(F)F)c(F)c3)oc2O)c(C(=O)O)c1
830,> 200,100,100,100,–,Cc1ccc(/N=C/c2nc(-c3ccc(C(F)(F)F)cc3)oc2O)c(C(=O)O)c1
1300,25,12.5,50,200,–,O=C(O)c1cc(I)ccc1/N=C/c1nc(-c2ccc(Cl)cc2)oc1O
270,100,25,100,25,–,Cc1ccc(/N=C/c2nc(-c3ccc(C(F)(F)F)c(F)c3)oc2O)c(C(=O)O)c1

# From ChEMBL document CHEMBL1137973, “Anthranilate 4H-oxazol-5-ones: novel small molecule antibacterial acyl carrier protein synthase (AcpS) inhibitors” (Bioorg Med Chem Lett, 2004)
